Screening results deposited in PubChem BioAssay by several laboratories.
PfG6PD inh: PfG6PD enzyme inhibitors, primary screen, biochemical, fluorescence intensity, uHTS; glucose-6-phosphate dehydrogenase-6-phosphogluconolactonase (Plasmodium falciparum 3D7); PfGluPho enzyme, NADPH resazurin-diaphorase fluorescence; inhibition, % at 20 µM; 350,000 compounds, 0.78% hits; AID 504690, 2011;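 active means inhibition reaching at least a set limit at 20 µM in the primary screen, cut at about 59% in these data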;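 further: 0% = DMSO wells with substrate and 100% = DMSO wells lacking glucose-6-phosphate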
EBNA-1 inhibitor: EBNA-1 DNA-binding inhibitors, primary screen, biochemical, fluorescence polarization; inhibition, % at 14.8 µM; 300,000 compounds, 0.34% hits; in the data active means inhibition above about 28%
Apaf-1 inh: inhibitors of human Apaf-1 apoptosome, primary screen, biochemical, DEVD-Rh110 fluorescence, uHTS. inhibition, % at 20 µM. reconstituted apoptosome caspase-3 activity. 330,000 compounds, 0.71% hits; active means inhibition of at least 40% at 20 µM;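 further: plate controls were DMSO wells for no effect and DEVD-CHO caspase inhibitor wells for full effect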
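System: Apoptosome proteins | Medium: Hepes pH 7.5 with detergent and BSA | Also added: Cytochrome c trigger plus (Z-DEVD)2-Rh110 caspase-3 substrate | Incubation: 30 min compound preincubation, 50 min activation, room temperature | Detection: Rhodamine 110 fluorescence at Ex 480/Em 540 nm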
ZTA counter: counter-screen for EBNA-1 inhibitors: inhibitors of Epstein-Barr virus ZTA; P03206; 320,000 compounds, 0.15% hits; inhibition, % at 11 µM; AID 2234; ZTA-DNA binding, fluorescence polarization; in the data active means inhibition above about 33%
Target sequence (P03206 whole entry, looked up): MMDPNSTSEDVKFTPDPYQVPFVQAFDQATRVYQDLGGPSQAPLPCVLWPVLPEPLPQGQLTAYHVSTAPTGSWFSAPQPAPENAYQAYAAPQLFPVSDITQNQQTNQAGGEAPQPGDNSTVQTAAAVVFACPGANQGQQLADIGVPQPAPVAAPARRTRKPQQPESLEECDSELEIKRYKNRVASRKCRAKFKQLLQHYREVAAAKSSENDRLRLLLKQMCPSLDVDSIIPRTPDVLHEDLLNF
UBC13 polyUb: UBC13 polyubiquitin chain formation inhibitors, primary screen, biochemical, TR-FRET, uHTS | inhibition, % at 20 µM | 330,000 compounds, 0.47% hits; in the data active means inhibition above about 45%, passing the limit was not always enough
Target sequence (P61088 whole entry, looked up): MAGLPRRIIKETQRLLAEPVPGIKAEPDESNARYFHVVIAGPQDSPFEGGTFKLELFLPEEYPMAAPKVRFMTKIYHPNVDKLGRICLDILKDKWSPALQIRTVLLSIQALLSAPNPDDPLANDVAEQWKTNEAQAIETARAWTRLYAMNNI
PfM18AAP inh: PfM18AAP inhibitors, malaria aminopeptidase, primary screen, biochemical, QFRET, recombinant enzyme | 290,000 compounds, 1.2% hits | AID 1822, 2009 | M18 aspartyl aminopeptidase (Plasmodium falciparum 3D7) | inhibition, % at 7.35 µM | H-Glu-NHMec fluorogenic cleavage;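 active means inhibition above the campaign mean inhibition over all tested compounds plus 3 SD, cut at about 28% in these data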;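 further: 0% = plate median of test compound wells and 100% = 2 mM ZnCl2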
PfG6PD confirm: PfG6PD inhibitors, hit retest, confirmation, biochemical, fluorescence intensity, single concentration; shares compounds with PfG6PD inh; recombinant PfGluPho, NADPH-diaphorase-resazurin fluorescence; inhibition, % at 20 µM; 2,400 compounds, 34% hits;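 active means inhibition of at least 50% at 20 µM in any single replicate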;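 further: 0% = DMSO with substrate and 100% = DMSO lacking glucose-6-phosphate substrate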
Diaph ctr 10uM: diaphorase inhibitors and chemical oxidizers, confirmation, counter-screen for P. falciparum G6PD inhibitor project, biochemical, fluorescence intensity, 10 µM NADPH; diaphorase-coupled resazurin reduction, NADPH 10 uM; inhibition, % at 20 µM; 820 compounds, 39% hits; AID 504862, 2011; shares compounds with PfG6PD inh;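 active means average inhibition reaching 50% or more with the compound at 20 µM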;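 further: resorufin red fluorescence formed as diaphorase reduces resazurin using NADPH; 0% = DMSO with enzyme and 100% = DMSO without enzyme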
Diaph ctr 30uM: diaphorase inhibitors and chemical oxidizers, confirmation, counter-screen for P. falciparum G6PD inhibitor project, biochemical, fluorescence intensity, 30 µM NADPH | shares compounds with PfG6PD inh | Diaphorase/resazurin coupled assay, resorufin fluorescence | inhibition, % at 20 µM | 820 compounds, 29% hits;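 active means inhibition averaging 50% or more, tested at 20 µM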;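 further: 0% = DMSO with enzyme and 100% = DMSO wells lacking diaphorase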
* hit, by the source's call; · = no result given. In the library only some 2.9% were active in any assay of this set; here they are far more common.

SMILES | PfG6PD inh | EBNA-1 inhibitor | Apaf-1 inh | ZTA counter | UBC13 polyUb | PfM18AAP inh | PfG6PD confirm | others
COc1cccc(CNc2ccc3[nH]c(=O)[nH]c3c2)c1OCc1ccccc1Cl | 65.4* | -1.7 | 19.3 | 10.3 | -13.1 | -39.3 | 49.8* | Diaph ctr 10uM=-2.9;Diaph ctr 30uM=0.2
Cc1cccc(NC(=O)c2ccc(S(=O)(=O)N3CCOCC3)cc2)n1 | 0.1 | 4.6 | 1.4 | 5.3 | -2.0 | 0.0 | ·
COCCNC(=O)C1CCC(Cn2c(=S)[nH]c3ccccc3c2=O)CC1 (stereo unspecified) | -4.8 | -4.8 | -0.7 | -0.8 | 2.8 | -3.4 | ·
c1ccc(-c2nn3c(Cn4nnc5ccccc54)nnc3s2)cc1 | 74.7* | -3.2 | -8.4 | -15.1 | -2.9 | 22.3 | 33.0
Cc1cc(Nc2ccc(C)c(Cl)c2)nc(N2CCOCC2)n1 | 65.8* | -3.1 | 3.7 | 7.4 | 11.4 | 0.3 | 7.6
O=C1[C@H]2[C@@H](c3ccc(F)cc3)N3C(=O)N(c4cccc(Br)c4)C(=O)[C@@]3(Cc3ccccc3)[C@H]2C(=O)N1C1CCCCC1 | 12.5 | 10.1 | 14.7 | 4.2 | -30.8 | · | ·
COCCN=C1N[C@@H](c2ccccc2)C(C(=O)OC)=C(C)N1Cc1ccccc1 | 10.4 | 3.8 | 2.2 | 5.8 | 7.1 | 8.3 | ·
Cc1ccc2[nH]c(O)c(N=NC(=O)C(C)n3cnc4ccccc4c3=O)c2c1 (stereo unspecified) | 68.3* | -6.9 | 11.9 | -17.9 | -16.8 | -7.3 | 49.8* | Diaph ctr 10uM=67.8*;Diaph ctr 30uM=55.5*
CCc1c(C)nc2c(Br)cccc2c1SCCC#N | 59.4* | -2.0 | 0.7 | -0.4 | 19.0 | -8.4 | -5.1
COc1ccc2nc(N(CCN(C)C)C(=O)c3ccc(C(=O)c4ccccc4)cc3)sc2c1 | 11.2 | -7.9 | 17.1 | -6.7 | 19.8 | -0.9 | ·
Cc1ccsc1/C=N/NC(=O)c1nnn(-c2nonc2N)c1-c1ccc2c(c1)OCO2 | 65.9* | -11.8 | 1.3 | 2.0 | -14.2 | 5.3 | 31.5
CCN1CCCC1CN(Cc1cc2ccc(C)cc2[nH]c1=O)C(=S)Nc1ccc(F)cc1 (stereo unspecified) | -0.2 | -3.3 | 0.0 | 1.1 | 2.4 | 16.0 | ·
CCOC(=O)c1c(NC(=O)CN2C(=O)NC3(CCCCC3C)C2=O)sc(C)c1CC (stereo unspecified) | 18.5 | 17.5 | 37.4 | -2.2 | -10.1 | · | ·
CCN(CC)C(=S)SSC(=S)N(CC)CC | 66.5* | 3.4 | -16.8 | -9.1 | 4.6 | 35.7* | 49.4* | Diaph ctr 10uM=-22.3;Diaph ctr 30uM=-10.5
CCN(CC)CCNC(=O)c1cn(-c2ccccc2)nc1-c1cccs1 | 10.1 | -7.5 | 1.0 | -21.1 | 9.3 | 0.5 | ·
Cc1ccc(Nc2cc(C)nc(N3CCOCC3)n2)cc1 | 61.3* | 7.3 | 0.9 | -4.0 | 8.1 | 0.4 | 11.8
Cc1sc2nc(CN3CCN(c4ccc(O)cc4)CC3)[nH]c(=O)c2c1C | 79.3* | -9.5 | 2.6 | -10.8 | -7.3 | 31.6* | 48.9
CC1=C(C(=O)NCc2ccccc2)C(c2cccs2)NC(=S)N1 (stereo unspecified) | -3.1 | -1.8 | 8.2 | -4.1 | -5.4 | -4.2 | ·
CCCCCc1ccc(OCCOCCn2c[n+](C)c3ccccc32)c(CCCCC)c1 | 4.0 | · | · | · | · | -7.0 | ·
CCOc1ccc(NC(=O)C(Cc2ccccc2)NC(=O)C2CCCCC2)cc1 (stereo unspecified) | 11.9 | 7.4 | -7.4 | 12.2 | -2.1 | -6.3 | ·
N=c1n(CCN2CCCCC2)c2ccccc2n1CC(=O)c1ccc(Cl)c(Cl)c1 | 93.0* | -5.3 | 25.6 | -0.2 | 39.4 | 2.3 | 4.2
COc1cc(CNc2ccc3[nH]c(=O)[nH]c3c2)ccc1OCc1ccccc1 | 65.4* | -1.6 | 5.1 | 2.7 | -3.3 | -32.9 | 49.9* | Diaph ctr 10uM=0.2;Diaph ctr 30uM=1.1
CCOc1cccc(-c2c(C(=O)N/N=C/c3ccc(C)s3)nnn2-c2nonc2N)c1 | 66.7* | -4.2 | 15.7 | 19.1 | -11.2 | 3.5 | 39.9
CN1Cc2c(N3CCOCC3)nc3sc(C#N)c(N)c3c2CC1(C)C | 6.5 | -3.1 | 7.9 | 19.2 | -12.6 | 2.8 | ·
CC(=O)c1sc(NC(=O)c2cnc(Cl)c(Cl)c2)nc1C | 62.1* | -4.4 | 2.3 | 4.5 | -6.8 | -2.5 | 41.8
SMILES | PfG6PD inh | EBNA-1 inhibitor | Apaf-1 inh | ZTA counter | UBC13 polyUb | PfM18AAP inh | PfG6PD confirm | others
CC1=C(C(N)=O)C(c2ccccc2[N+](=O)[O-])n2ncnc2N1 (stereo unspecified) | 65.2* | 12.6 | 16.8 | 12.1 | -27.4 | 25.7 | 0.0
Nc1c(C(=O)Nc2ccc(Cl)c(C(=O)O)c2)sc2nc3c(cc12)CCCC3 | 59.2* | -4.0 | -11.9 | -13.1 | 10.2 | 8.7 | 10.3
COc1ccc(CCC(=O)Nc2cc(S(=O)(=O)N3CCOCC3)ccc2OC(C)C)cc1 | 3.5 | · | 0.3 | 2.5 | 10.8 | · | ·
CC(C)(C)Nc1nc(-c2ccc3c(c2)CCN3C(=O)C2CC2)cs1 | 69.5* | -3.5 | 8.6 | -11.4 | -1.9 | 10.4 | 17.0
O=C(c1ccco1)N1CCN(C(=O)c2ccc(-c3ccc([N+](=O)[O-])cc3)o2)CC1 | 64.3* | · | 7.5 | · | -27.5 | · | -5.9
COc1cc(CNn2c(C)n[nH]c2=S)cc(Br)c1OCc1ccc(F)cc1 | 70.1* | 0.6 | 11.9 | 2.8 | 7.6 | 7.8 | 32.6
NC(=S)N/N=C/c1ccc(-n2nncc2-c2ccc(Cl)cc2)cc1 | 72.7* | -3.0 | 24.8 | 9.7 | -6.3 | 4.4 | 22.0
O=S1(=O)c2ccc(Br)cc2N2CCC[C@@H]2CN1Cc1ccc(Cl)cc1 | 62.9* | · | · | · | · | · | 7.2
CCN(CC(=O)NCc1ccc(F)cc1)C(=O)c1ccc(C)o1 | 5.3 | 3.1 | 4.7 | 4.4 | -0.1 | -7.9 | ·
CSCCC(NS(=O)(=O)c1ccc(Cl)c(Cl)c1)C(=O)O (stereo unspecified) | -5.3 | -12.9 | 4.0 | 2.3 | -13.7 | -1.7 | ·
O=C(NCCCN1CCOCC1)C1CCN(S(=O)(=O)c2cccc(Cl)c2Cl)CC1 | -11.6 | -9.8 | 3.1 | 3.5 | -0.4 | · | ·
Oc1ccc(C2C[C@H]3CC[C@@H]2C3)cc1O (stereo partly specified) | 79.4* | -21.4 | 20.5 | 0.4 | 11.8 | 82.7* | 77.2* | Diaph ctr 10uM=26.5;Diaph ctr 30uM=23.0
C#CCOCCOCCOCCNc1nc(N2CCOCC2)nc(N2CCN(C(=O)[C@H]([C@@H](C)CC)n3cc(CCCN=C(N)N)nn3)CC2)n1 | 3.5 | -16.9 | 2.9 | -4.2 | 14.8 | -3.6 | ·
COc1ccc(C(=O)ON=C2C=C(C)C(=O)C(C)=C2)cc1 | 76.3* | 1.4 | -2.9 | -16.9 | -15.2 | 0.6 | 52.3* | Diaph ctr 10uM=12.6;Diaph ctr 30uM=15.3
CCN(Cc1ccccc1)C(=O)CN1C(=O)COc2ccc(S(=O)(=O)NC3CCCC3)cc21 | -5.3 | 0.6 | 7.4 | 0.7 | -1.8 | -0.4 | ·
